T cruzi growth-1 – T. cruzi intracellular proliferation inhibitors, primary screen, cell-based, beta-gal Tulahuen parasites, NIH3T3 host, luminescence | T. cruzi beta-gal in NIH3T3, GalScreen luminescence, 90 h | inhibition, % at 8.34 µM | actives 5.9% (n = 77,000) | AID 624255, 2012;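 active means mean inhibition above about 93%, with at least 55% of replicates each passing it, limit read from the data, passing the limit was not always enough; inconclusive means only one of those two conditions holds; inactive means neither condition holds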
GASC1 inh – inhibitors of GASC-1 (KDM4C) histone demethylase, primary screen, biochemical, single concentration HTS; AID 720574, 2013; inhibition, % at 12.5 µM; actives 0.15% (n = 96,000); Lysine-specific demethylase 4C (Homo sapiens), Q9H3R0; GST-KDM4C 2-372, H3K9me3 peptide, LANCE TR-FRET;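 active means mean replicate inhibition above about 25%, with at least 55% of replicates also reaching it, limit read from the data, passing the limit was not always enough; inconclusive means only one of those two conditions met; inactive means neither condition met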
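Assay system: GST-GASC-1 enzyme fragment 2-372 | Amount: 10 nM enzyme | Medium: HEPES buffer, pH 7.5, plus ascorbate | Reagent: H3K9me3 peptide substrate, Fe(II), 2-oxoglutarate | Doses: Single-point compound screen | Incubation: 30 min demethylation and 1 h detection at room temperature | Measured by: LANCE TR-FRET, excitation 340 nm, emissions 618 and 671 nm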
Pf Dd2 inh – P. falciparum Dd2 growth inhibitors, primary screen, SYBR Green fluorescence, single dose replicates. 72 h; active compounds read low. actives 2.3% (n = 94,000). activity change, % at 10 µM; in the data active means activity change below about -80%; inconclusive means no clear call, values can overlap the other calls
IDH1 mut inh – inhibitors of IDH1 R132H reductase, primary screen, biochemical, plate reader, single point | diaphorase/resazurin fluorescence, 60 min | inhibition, % at 10 µM | AID 624101, 2012 | actives 0.18% (n = 70,000); in the data active means inhibition above about 34%; inconclusive means no clear call, values can overlap the other calls; inactive means below about 11%;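 further: 0% = DMSO and 100% = no enzyme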
Target sequence (O75874 whole entry R132H): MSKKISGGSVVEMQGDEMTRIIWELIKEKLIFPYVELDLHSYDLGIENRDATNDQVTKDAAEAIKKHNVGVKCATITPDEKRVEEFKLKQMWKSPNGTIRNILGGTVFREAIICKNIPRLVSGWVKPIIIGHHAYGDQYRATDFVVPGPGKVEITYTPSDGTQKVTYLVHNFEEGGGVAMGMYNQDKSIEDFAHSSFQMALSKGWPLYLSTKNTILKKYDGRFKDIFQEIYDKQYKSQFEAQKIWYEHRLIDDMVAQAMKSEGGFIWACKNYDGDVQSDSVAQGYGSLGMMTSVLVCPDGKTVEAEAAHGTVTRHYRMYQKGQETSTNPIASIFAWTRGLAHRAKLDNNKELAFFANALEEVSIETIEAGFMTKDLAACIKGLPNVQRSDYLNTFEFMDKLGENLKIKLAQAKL
T cruzi growth-2 – T. cruzi intracellular proliferation inhibitors, confirmation, cell-based, NIH3T3 host, beta-gal parasite, luminescence, cherry-pick | T. cruzi beta-gal in NIH3T3, GalScreen luminescence, 90 h | shares compounds with T cruzi growth-1 | AID 651739, 2012 | inhibition, % at 8.35 µM | actives 72% (n = 5,600);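 active means mean replicate inhibition above about 95% and at least 55% of replicates individually reaching it, limit read from the data; inconclusive means only one of the two criteria is met; inactive means neither criterion is met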
T cruzi growth-3 – inhibitors of intracellular T. cruzi replication, confirmation, NIH3T3 host cells, beta-gal parasites, cherry-pick, set 2. shares compounds with T cruzi growth-1. actives 21% (n = 5,600). inhibition, % at 2.09 µM. AID 651740, 2012. T. cruzi beta-gal in NIH3T3, GalScreen luminescence, 90 h;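 active means mean inhibition above about 95%, with at least 55% of replicates also reaching it, limit read from the data; inconclusive means meets just one of the two conditions; inactive means meets neither condition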;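 further: plate controls were neutral control median for no effect and positive control median for full effect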
NIH3T3 tox – cytotoxicity in mouse NIH/3T3 fibroblasts, confirmation, cytotoxicity control for T. cruzi proliferation inhibitor project, cell-based, cherry-pick, single point. shares compounds with T cruzi growth-1. NIH/3T3 viability, CellTiter-Glo ATP luminescence, 90 h. cytotoxicity (signal decrease), % at 8.35 µM. actives 14% (n = 5,600). AID 651742, 2012;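 active means mean signal decrease across replicates above about 35% based on untreated-well scatter, with enough replicates individually passing, limit read from the data; inconclusive means no rule stated though some were filed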;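 further: 0% = median of neutral control wells and 100% = median of positive control wells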
NIH3T3 tox 2 – NIH/3T3 fibroblast cytotoxicity, confirmation, cytotoxicity control, cell-based, cherry-pick, single point, set 2. shares compounds with T cruzi growth-1. NIH/3T3 viability, CellTiter-Glo ATP luminescence, 90 h. inhibition, % at 24.9 µM. actives 56% (n = 5,600). AID 651744, 2012;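 active means mean loss of cell viability signal at or above a set limit, and enough replicates individually reaching it; inconclusive means meets only the mean limit or only the replicate share; inactive means meets neither condition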;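 further: 0% = median of neutral control wells and 100% = median of positive control wells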
Active calls of the source: *; ? = inconclusive; nt = no result shown. Sampled rows, rich in hits. Any-hit rate of the full collection: about 5.9%.

SMILES	T cruzi growth-1	GASC1 inh	Pf Dd2 inh	IDH1 mut inh	T cruzi growth-2	T cruzi growth-3	NIH3T3 tox	NIH3T3 tox 2
C/C=C/c1ccc2c(c1)O[C@@H](CN(C)S(=O)(=O)c1ccc(C)cc1)[C@@H](C)CN([C@H](C)CO)S2(=O)=O	114*	-3	-16	-1	100*	81	32	67*
N#C[C@@H]1[C@H](c2ccc(C#CCC3CCCC3)cc2)[C@H](CO)N1C(=O)CN1CCOCC1	?	-2	-41	nt	102*	107*	22	77*
C[C@@H]1CN([C@H](C)CO)S(=O)(=O)c2ccc(C#CC3CCCC3)cc2O[C@H]1CN(C)C(=O)c1cccc(F)c1	123*	-1	-85*	nt	101*	90	5	103*
Cc1noc(C)c1NC(=O)N(C)C[C@@H]1Oc2ccc(NC(=O)CCCN(C)C)cc2C(=O)N([C@@H](C)CO)C[C@H]1C	-100	1	1	2	nt	nt	nt	nt
Cc1ccccc1-c1ccc2c(c1)O[C@H](CN(C)Cc1ccncc1)[C@H](C)CN([C@@H](C)CO)S2(=O)=O	97*	2	-55	4	107*	75	52*	?
C[C@H](O)C#Cc1ccc2c(c1)O[C@H](CN(C)Cc1cccnc1)[C@H](C)CN([C@@H](C)CO)S2(=O)=O	nt	nt	7	nt	nt	nt	nt	nt
C[C@@H]1CN([C@H](C)CO)C(=O)c2cc(NS(=O)(=O)c3cccs3)ccc2O[C@@H](C)CCCCO[C@H]1CN(C)S(=O)(=O)c1ccc(Cl)cc1	nt	-1	-70	-1	nt	nt	nt	nt
COc1ccc2c3c([nH]c2c1)[C@H](CO)N(Cc1cccc(F)c1)CC31CN(C(C)=O)C1	nt	0	-78	nt	nt	nt	nt	nt
C[C@H](CO)N1C[C@H](C)[C@@H](CN(C)Cc2ccc(Oc3ccccc3)cc2)Oc2ccc(N(C)C)cc2CC1=O	116*	1	-23	0	114*	82	15	106*
Cc1noc(C)c1NC(=O)N(C)C[C@@H]1OCCCC[C@H](C)Oc2ccc(NC(=O)NC(C)C)cc2C(=O)N([C@H](C)CO)C[C@@H]1C	nt	0	5	4	nt	nt	nt	nt
C[C@@H]1CN([C@H](C)CO)C(=O)c2cc(NC(=O)Cc3cn(C)c4ccccc34)ccc2O[C@@H]1CN(C)Cc1ccc(Cl)c(Cl)c1	102*	0	-9	0	99*	59	16	37*
C[C@H]1CN([C@@H](C)CO)C(=O)Cc2cc(NC(=O)c3ccncc3)ccc2O[C@H]1CN(C)Cc1ccc(C(=O)Nc2ccccc2N)cc1	78	1	-45	nt	nt	nt	nt	nt
COc1ccc(NC(=O)Nc2ccc3c(c2)C(=O)N([C@@H](C)CO)C[C@@H](C)[C@@H](CN(C)Cc2ccc4c(c2)OCO4)OCCCC[C@H](C)O3)cc1	79	-1	-70	nt	nt	nt	nt	nt
C[C@H]1CN([C@@H](C)CO)S(=O)(=O)c2ccc(Br)cc2O[C@H]1CN(C)Cc1ccccc1F	nt	1	-4	nt	nt	nt	nt	nt
C[C@@H]1CN([C@H](C)CO)C(=O)c2cc(NS(=O)(=O)c3cccs3)ccc2O[C@@H](C)CCCCO[C@@H]1CN(C)C(=O)CCC(F)(F)F	-33	0	-29	1	nt	nt	nt	nt
O=C(N[C@H]1CC[C@@H](CCn2cc(C3CCCC3)nn2)O[C@H]1CO)c1cccnc1	nt	-1	9	nt	nt	nt	nt	nt

Bioassay records: PubChem BioAssay, Broad Institute
